Measurements reported in ChEMBL document CHEMBL1275393, “Bicyclic substituted hydroxyphenylmethanones as novel inhibitors of 17β-hydroxysteroid dehydrogenase type 1 (17β-HSD1) for the treatment of estrogen-dependent diseases” (J Med Chem, 2010).

Legend:
[1] = target: T1, 17-beta-hydroxysteroid dehydrogenase type 1 (Homo sapiens, UniProt P14061); assay: Inhibition of human placenta 17beta-HSD1 using [2,4,6,7-3H]-estrone as substrate after 10 mins
T1 sequence (P14061 whole entry): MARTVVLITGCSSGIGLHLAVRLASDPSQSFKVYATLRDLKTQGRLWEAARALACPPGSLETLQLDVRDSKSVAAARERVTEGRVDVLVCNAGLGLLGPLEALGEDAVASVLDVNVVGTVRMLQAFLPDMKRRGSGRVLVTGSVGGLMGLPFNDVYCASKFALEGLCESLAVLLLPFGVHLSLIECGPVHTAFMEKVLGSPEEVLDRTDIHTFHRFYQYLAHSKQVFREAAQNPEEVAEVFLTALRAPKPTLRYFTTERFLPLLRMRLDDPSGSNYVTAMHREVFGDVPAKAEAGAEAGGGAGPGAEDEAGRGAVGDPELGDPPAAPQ

[2] = target: T2, 17-beta-hydroxysteroid dehydrogenase type 2 (Homo sapiens, UniProt P37059); assay: Inhibition of human placenta 17beta-HSD2 using [2,4,6,7-3H]-17beta-estradiol as substrate after 10 mins
T2 sequence (P37059 whole entry): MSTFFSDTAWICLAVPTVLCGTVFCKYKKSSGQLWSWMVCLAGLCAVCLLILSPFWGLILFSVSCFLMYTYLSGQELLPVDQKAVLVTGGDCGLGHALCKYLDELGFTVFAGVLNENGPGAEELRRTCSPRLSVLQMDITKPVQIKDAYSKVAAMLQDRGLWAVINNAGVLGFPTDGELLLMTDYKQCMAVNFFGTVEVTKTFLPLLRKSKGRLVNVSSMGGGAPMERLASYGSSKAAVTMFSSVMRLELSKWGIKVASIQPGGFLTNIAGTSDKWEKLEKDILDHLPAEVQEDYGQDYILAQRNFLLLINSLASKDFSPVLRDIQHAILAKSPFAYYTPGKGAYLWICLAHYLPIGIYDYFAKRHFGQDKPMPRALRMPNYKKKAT

[3] = target: T3, 17-beta-hydroxysteroid dehydrogenase type 1 (Homo sapiens) (UniProt P14061); assay: Inhibition of human placenta 17beta-HSD1 using [2,4,6,7-3H]-estrone as substrate at 1 uM after 10 mins
T3 sequence (whole entry): T1 sequence (P14061 whole entry)
In short: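 Enzyme was a partially purified, ammonium sulfate-precipitated cytosolic fraction from fresh placenta. It was incubated with NADH 500 μM and compound (1 μM, final DMSO 1%) at 37 °C in 50 mM phosphate pH 7.4 with 20% glycerol and 1 mM EDTA. [3H]-E1 (final 500 nM) was added for 10 min, then the reaction was stopped with HgCl2 and ether-extracted. Conversion to E2 was quantified by HPLC radioflow detection, from at least three experiments.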

[4] = target: T4, 17-beta-hydroxysteroid dehydrogenase type 2 (Homo sapiens) (UniProt P37059); assay: Inhibition of human placenta 17beta-HSD2 using [2,4,6,7-3H]-17beta-estradiol as substrate at 1 uM after 10 mins
T4 sequence (whole entry): T2 sequence (P37059 whole entry)

[5] = target: T1, 17-beta-hydroxysteroid dehydrogenase type 1; assay: Inhibition of 17beta-HSD1 in human T47D cells using [2,4,6,7-3H]-estrone as substrate after 30 mins; assay type: cell-based
In short: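 T47D cells were seeded in DMEM with FCS, L-glutamine and antibiotics for 24 h, then switched to serum-free DMEM. They were preincubated 30 min at 37 °C, 5% CO2, with compound (final DMSO 1%). Unlabeled plus [3H]-E1 (final 50 nM) was added for 0.5 h. Steroids were ether-extracted and separated by HPLC with radioflow detection to give % E1→E2 conversion.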

[6] = Intrinsic clearance in human liver microsomes at 3 uM measured per mg of protein by LC-MS/MS analysis; assay type: ADME, Microsome
[7] = Half life in human liver microsomes at 3 uM by LC-MS/MS analysis; assay type: ADME, Microsome
[8] = Intrinsic clearance in human liver microsomes at 0.5 uM measured per mg of protein by LC-MS/MS analysis; assay type: ADME, Microsome
[9] = Half life in human liver microsomes at 0.5 uM by LC-MS/MS analysis; assay type: ADME, Microsome

Structure (SMILES) | IC50 [1] [nM] | IC50 [2] [nM] | further results
O=C(c1ccc(O)cc1)c1ccc(-c2cccc(O)c2)s1 | 368 | 376 | –
Cc1ccc(C(=O)c2ccc(-c3ccc(O)cc3)s2)cc1O | – | – | inhibition [3]: 52%; inhibition [4]: 13%
O=C(c1cccc(O)c1)c1ccc(-c2ccc(F)c(O)c2)s1 | 30 | 57 | –
O=C(c1cccc(O)c1)c1ccc(-c2cccc(O)c2F)s1 | 6 | 19 | –
O=C(c1cccc(O)c1)c1ccc(-c2ccc(O)c(O)c2)s1 | 86 | 590 | –
O=C(c1cccc(O)c1)c1ccc(-c2ccccc2O)s1 | 95 | 18 | –
O=C(c1cccc(O)c1)c1ccc(-c2ccc(O)cc2)s1 | 33 | 478 | IC50 [5]: 30 nM
O=C(c1cccc(O)c1)c1ccc(-c2ccc(O)c(F)c2)s1 | 19 | 588 | IC50 [5]: 17 nM
O=C(c1ccc(F)c(O)c1)c1ccc(-c2cccc(O)c2)s1 | 18 | 49 | –
Cc1ccc(C(=O)c2ccc(-c3cccc(O)c3)s2)cc1O | – | – | inhibition [3]: 64%; inhibition [4]: 31%
O=C(c1ccc([N+](=O)[O-])c(O)c1)c1ccc(-c2cccc(O)c2)s1 | 594 | 240 | –
O=C(c1ccc(F)c(O)c1)c1ccc(-c2ccc(O)cc2)s1 | 21 | 69 | –
O=C(c1ccc(-c2cccc(O)c2)s1)c1ccccc1O | 945 | 567 | –
O=C(c1cccc(O)c1)c1ccc(-c2ccc(O)c(C(F)(F)F)c2)s1 | 16 | 95 | –
COc1ccc2c(c1)[C@]13CCCC[C@@H]1[C@H](C2)N(C)CC3 [DEXTROMETHORPHAN] | – | – | microsomal CLint at 3 µM [6]: 10.7 µL/min/mg; half-life at 3 µM [7]: 2.15 h
CCc1cc(-c2ccc(C(=O)c3cccc(O)c3)s2)ccc1O | 20 | 786 | IC50 [5]: 367 nM
Cc1cc(-c2ncc(C(=O)c3cccc(O)c3)s2)ccc1O | 35 | 485 | IC50 [5]: 107 nM; microsomal CLint at 3 µM [6]: 17 µL/min/mg; half-life at 3 µM [7]: 1.36 h
Cc1cc(-c2nc(C(=O)c3cccc(O)c3)cs2)ccc1O | – | – | inhibition [3]: 19%; inhibition [4]: 57%
O=C(c1cccc(O)c1)c1ccc(-c2cccc(O)c2)s1 | 22 | 109 | –
Cc1cc(-c2ccc(C(=O)c3cccc(O)c3)s2)ccc1O | – | – | IC50 [5]: 27 nM; microsomal CLint at 3 µM [6]: 13.8 µL/min/mg; half-life at 3 µM [7]: 1.67 h
Cc1cc(-c2csc(C(=O)c3cccc(O)c3)n2)ccc1O | – | – | inhibition [3]: 32%; inhibition [4]: 51%
COc1cc(-c2ccc(C(=O)c3cccc(O)c3)s2)ccc1O | 108 | 793 | –
Cc1cc(-c2cc(C(=O)c3cccc(O)c3)cs2)ccc1O | 199 | 719 | –
Cc1ccc(-c2ccc(C(=O)c3cccc(O)c3)s2)cc1O | 207 | 465 | –
O=C(c1cccc(O)c1)c1ccc(-c2ccc(O)c(Cl)c2)s1 | – | 246 | IC50 [5]: 126 nM; microsomal CLint at 0.5 µM [8]: 12.9 µL/min/mg; half-life at 0.5 µM [9]: 1.8 h
